Shown is part of a subset that was picked to be rich in hits.
CHOP inh: inhibitors of CHOP promoter induction, primary screen, cell-based, unfolded protein response, luciferase reporter; inhibition, % at 10 µM; CHO-K1 CHOP-promoter luciferase, tunicamycin-induced, 15-18 h; AID 2732, 2010; hit rate 3.8% among 220,000;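 active means compounds that reduced the stress-induced luciferase reporter signal by more than about 70% of percent inhibition, limit read from the data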;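 further: 0% = tunicamycin plus vehicle and 100% = wells without tunicamycin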
UPR XBP1 act: activators of adaptive XBP1 UPR arm, primary screen, cell-based, CHO-XBP1 luciferase reporter, luminescence, uHTS; IRE1-XBP1 UPR activation; percent of tunicamycin response, DMSO as zero; activation, % at 20 µM; hit rate 0.33% among 330,000; AID 463104, 2010;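 active means versus positive control, 20 µM dose yields 30% or more activation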;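 further: 100% = tunicamycin at 10 µg/mL and 0% = DMSO only wells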
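Material – CHO cell line with stable XBP1 luciferase reporter · Buffer or medium – F12 plus 10% FBS · Compound – single point, 20 µM final compound, 1% DMSO · Schedule – 16-18 h cell attachment at 37 °C, then 6 h compound exposure · Signal – Steady-Glo luminescence read · Benchmarks – high control tunicamycin 10 µg/mL final, low control DMSO vehicle only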
UPR CHOP act: activators of apoptotic CHOP UPR arm, primary screen, cell-based, CHO-CHOP luciferase reporter, luminescence, uHTS | UPR activation; percent of tunicamycin response over DMSO baseline | activation, % at 10 µM | hit rate 0.34% among 330,000;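 active means at 10 µM dose, activation of 40% or more, normalized to positive control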;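 further: 100% = tunicamycin at 10 µg/mL and 0% = DMSO alone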
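Evaluation: % reporter activation, DMSO baseline versus tunicamycin full activation; System: CHO-CHOP luciferase reporter cell line; Input: 500 cells/well; Incubation: 6 h compound treatment, 37 °C; Measured by: Steady-Glo luciferase luminescence; Dosing: one dose, 10 µM in 0.5% DMSO; Buffer or medium: F12 medium, 10% FBS; Benchmarks: positive tunicamycin 10 µg/mL, negative DMSO alone.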
FXN GAA850 act: FXN promoter activators, primary screen, cell-based, luciferase luminescence, HEK293 lucGAA850 | HEK293 lucGAA850 FXN promoter luciferase reporter, 24 h; percent of 10 µM SAHA response | activation, % at 6 µM | hit rate 0.56% among 360,000;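 active means activation above the average of all compounds screened plus 3 SD, cutoff fixed separately per campaign, cut at about 7.5% in these data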;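 further: 0% = DMSO wells and 100% = 10 µM SAHA wells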
Numbers without * were called inactive; nt = not tested or not shown.

SMILES	CHOP inh	UPR XBP1 act	UPR CHOP act	FXN GAA850 act
CC(=NCC1CCNCC1)C1=C(O)CC(C)(C)CC1=O	78.1*	-3.5	-3.0	1.1
O=S(=O)(c1ccccc1)c1cnn2c(C(F)(F)F)cc(-c3ccc(F)cc3)nc12	70.7*	1.6	0.3	0.2
OC(COc1cccc2ccccc12)CN1CCN(c2ccccc2Cl)CC1 (centres undefined)	76.4*	nt	nt	0.9
CCOC(=O)c1sc(NC(=O)CSc2nc3c(cc2C#N)CCCCCC3)c(C#N)c1C	71.5*	2.7	1.1	1.0
O=C(Nc1nnc([C@@H]2C[C@H](O)[C@@H](CO)O2)s1)NC1CCCCC1	nt	nt	nt	0.5
CCSc1nnc(-c2cnn(-c3ccccc3)c2-n2cccc2)n1C	15.4	1.5	0.9	-0.2
O=C(NC(=S)Nc1nc(-c2ccc(Br)cc2)cs1)c1ccco1	83.6*	0.2	1.1	-0.2
N#Cc1ccc(S(=O)(=O)N2CCCCC2c2cc(C(=O)N3CCOCC3)no2)cc1 (centres undefined)	nt	nt	nt	2.2
CCOC(=O)NC(=S)Nc1ccc(C(C)(C)C)cc1	9.2	5.1	4.8	3.1
CCCCNc1c2c3c(cccc3n(C)c1=O)C(=O)c1ccccc1-2	81.8*	-0.2	-0.8	-3.0
CC(C(=O)N1CCN(c2ccc(Cl)cc2)CC1)c1ncc(C(F)(F)F)cc1Cl (centres undefined)	71.0*	-3.5	-0.5	1.3
CCOC(=O)c1sc(NC(=O)CSc2n[nH]c(-c3ccc(Cl)cc3Cl)n2)c(C#N)c1C	75.3*	-0.3	-2.7	-0.9
CC(C)(C)c1csc(NC(=O)Nc2ccccc2)n1	76.4*	4.1	6.4	5.9
CCn1c(CNC(=O)COc2ccc(C(C)C)cc2)nnc1SCC(=O)Nc1ccccc1	16.4	-1.9	1.1	-3.0
C[C@H](CO)N1C[C@H](C)[C@@H](CN(C)Cc2ccc(C(=O)O)cc2)Oc2ncc(-c3ccc(C(=O)N(C)C)cc3)cc2C1=O	nt	nt	nt	1.0
COc1ccc([C@H]2C[C@H](n3cc(COC(=O)c4ccccc4)nn3)[C@@H](O)CN2Cc2cccs2)cc1	nt	nt	nt	-0.6
CCOC(=O)C1CCCN(C(=O)c2ccc3ccccc3c2)CC1 (centres undefined)	nt	nt	nt	0.7
Nc1nonc1C(=O)NCCNCc1c(OCc2ccccc2F)ccc2ccccc12	73.3*	0.8	-1.1	-4.7
N=C1S/C(=C\c2ccc(O)cc2)C(=O)N1c1ccc(F)cc1	83.4*	7.5	0.5	3.3
Cc1cccc(C(=O)N2CCC(C)(C(=O)NS(=O)(=O)C3CC3)C2)c1C (centres undefined)	nt	nt	nt	-0.3
CCc1nc2ccc(C(=O)Nc3ccc4c(c3)OCC(=O)N4)cn2c1N(CC)Cc1cccc(Br)c1	nt	nt	nt	-0.9
CCc1ccc(OCC(=O)N/N=C(\C)c2ccccc2OC(F)F)cc1	53.7	-0.1	6.2	-2.5
CC(C)(C)c1ccc(C(=O)Nc2ccccc2NC(=O)c2ccco2)cc1	71.7*	-1.2	-0.4	-7.4
COc1ncnc2c1ncn2CCCN1CCN(C(=O)C2CC2)CC1	nt	nt	nt	-0.4
O=C(NCCN1CCOCC1)c1cc(-c2ccc(Br)cc2)on1	-3.8	-2.4	-0.3	-0.8
SMILES	CHOP inh	UPR XBP1 act	UPR CHOP act	FXN GAA850 act
CC(C)(C)c1ccc(CSc2nnc(-c3ccccn3)n2Cc2ccco2)cc1	93.8*	1.0	1.1	1.8
C[C@@H]1CN([C@@H](C)CO)C(=O)CCCn2nncc2CO[C@@H]1CN(C)C(=O)Cc1ccccc1	nt	nt	nt	0.4
Oc1ccc(/C=N/Nc2cc(N3CCOCC3)nc(N3CCOCC3)n2)cc1	nt	5.3	0.3	-1.3
Cc1ccc(NC(=O)COC(=O)c2ccc3c(c2)C(=O)N(CCc2ccccc2)C3=O)c(C)c1	77.8*	-0.1	-0.3	0.6
CCN1/C(=C/C=C/c2oc3ccc4ccccc4c3[n+]2CC)Oc2ccc3ccccc3c21	70.0*	-2.3	12.8	nt
C(=N\Nc1nc2ccccc2[nH]1)/c1ccccn1	84.7*	nt	nt	-8.5
CCC(C)n1cnc2c(c1=O)c1nc3ccccc3nc1n2-c1ccc2c(c1)OCCO2 (centres undefined)	82.7*	-1.6	-0.8	1.1
CC(C)(C)OC(=O)N1CCN(C(=O)c2ncn3c2c(=O)[nH]c2ccccc23)CC1	nt	nt	nt	0.8
COc1cc(CNc2ncnc3c2ncn3[C@H]2CN(Cc3ccccc3)C[C@@H](COC(C)=O)O2)cc(OC)c1OC	nt	nt	nt	1.5
C[C@H]1CN([C@@H](C)CO)C(=O)CCCn2cc(nn2)CO[C@@H]1CN(C)C(=O)CCC(F)(F)F	nt	nt	nt	-0.7
Fc1ccccc1CNc1cc(Cl)cc(Cl)c1	90.5*	-0.2	1.4	1.4
O=C(c1cccc(F)c1)N1CCN(C(=O)c2cc(-c3ccc(Cl)cc3Cl)on2)CC1	74.4*	0.6	0.8	-0.2
Nc1ccc(Cl)c(-c2nc3ncccc3o2)c1	-4.2	4.1	2.5	-0.3
CCCN1Cc2cccc(C(=O)Nc3ccc4c(c3)OCCO4)c2C1=O	77.7*	-0.6	-0.6	-1.1
O=C1c2cccc3c(N4CCCCC4)ccc(c23)C(=O)N1c1ccc(O)cc1	106.4*	5.7	0.9	1.9
COc1ccc(/C=C\C(=O)O[C@@H]2C(O)C(O[C@@H]3OC(C)[C@H](O[C@@H]4OCC(O[C@H]5O[C@H](CO)[C@@H](O)C(O)C5O)C(O)C4O)C(O)C3O)[C@H](OC(=O)[C@]34CCC(C)(C)C[C@@H]3C3=CCC5[C@@]6(C)CC(O)C(O[C@@H]7OC(CO)C(O)[C@H](O)[C@H]7O)[C@@](C)(C(=O)O)C6CC[C@@]5(C)[C@]3(CO)CC4)O[C@H]2C)cc1 (some centres undefined)	nt	21.3	5.5	0.6
COc1ccc(Cn2c3ccc(OC)cc3c3nc4ccccc4nc32)cc1	58.2	-0.3	-1.2	3.8
CCC(SC1=NCCS1)C(=O)Nc1nnc(-c2ccccc2OC)s1 (centres undefined)	86.2*	2.3	2.1	1.6
Cc1cc(C)cc(CC(=O)N2CCC2(C)C(=O)NS(=O)(=O)c2cc(C)ccc2F)c1 (centres undefined)	nt	nt	nt	-0.9
COCCCN1CN(S(=O)(=O)c2ccc(Cl)cc2)c2nc3ccccc3nc21	93.0*	-2.3	-1.4	-1.5
CCNC(=O)C1(C)CCCN(C(=O)CCc2cccs2)C1 (centres undefined)	nt	nt	nt	2.1
CCOC(=O)c1cnc(-n2nc(C)cc2C)nc1NNc1cc(-c2ccccc2)nc(C)n1	74.3*	-3.1	14.0	nt
O=C(Nc1ccccc1)N(C1=NCCC1)c1ccc(OC(F)F)cc1	81.2*	-0.9	0.9	2.6
COc1cc(NC(=O)Nc2nnc([C@H]3C[C@H](O)[C@@H](CO)O3)s2)cc(OC)c1OC	nt	nt	nt	0.9
CCC(=O)N(Cc1ccco1)c1nc(-c2cc(OC)ccc2OC)cs1	75.3*	4.6	-0.4	-1.3
SMILES	CHOP inh	UPR XBP1 act	UPR CHOP act	FXN GAA850 act
CCOc1ccc(Nc2nc(Nc3ccc(O)cc3)nc(C)c2[N+](=O)[O-])cc1	79.5*	-1.0	1.6	-1.5
CCCN(CCC)c1nc(NC2CCN(C(=O)OCC)CC2)nc(OC)n1	71.7*	-4.7	2.2	4.1
N#Cc1ccc(C(=O)N2CCCCC2c2cc(C(=O)Nc3ccc4c(c3)OCO4)no2)cc1 (centres undefined)	nt	nt	nt	-0.9
O=C1NN(c2ccccc2)C(=O)/C1=C\c1ccccc1	nt	-4.7	-1.3	1.3
Cc1ccc(S(=O)(=O)N2C[C@H]3[C@H]4C(=O)N(c5ccccc5)C(=O)[C@H]4C[C@H](OC(=O)NCc4ccccc4F)[C@@]3(O)C2)cc1	nt	nt	nt	-0.3
OC(COc1ccc2cc(Br)ccc2c1)CN1CCN(c2ccccn2)CC1 (centres undefined)	78.9*	-1.0	-0.8	0.2
CCOC(=O)C(C(=O)Nc1nc2ccccc2s1)C1CCCCC1 (centres undefined)	74.2*	-0.5	1.2	0.1
